The source made the active and inactive calls. The rule behind the calls is not given here.
Legend:
[1] = system: Rattus norvegicus; assay: Triglyceride level in cholesterol-fed male rats at 77 mg/kg/day relative to control; format: functional
Method in brief: (§1)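 Male Sprague–Dawley rats on a cholesterol diet, in groups of six, received the compound in the diet ad libitum for 8 days. Serum triglycerides are expressed as % change relative to untreated controls, with significance at p < 0.05 versus controls.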

[2] = system: Rattus norvegicus; assay: Increase of HDL level in cholesterol-fed male rats by FPLC method at 77 mg/kg/day relative to control; format: functional
Method in brief: (§2)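 Groups of six male Sprague–Dawley rats on a cholesterol diet received drug in the diet, ad libitum, for 8 days. Serum lipoproteins separated by FPLC, adapted for robotic automation, and cholesterol quantitated enzymatically by colorimetry. HDL given as % change versus untreated controls, with significance set at p < 0.05.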

[3] = system: Rattus norvegicus; assay: Increase of Apolipoprotein A-I level in cholesterol-fed male rats at 77 mg/kg/day relative to control; format: functional
Method in brief: (§3)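 Drug mixed into diet, fed ad libitum for 8 days to groups of six male Sprague–Dawley rats on a cholesterol diet. Serum Apo A-I measured by SDS–polyacrylamide gel electrophoresis or by rat competition ELISA. Reported as % change versus untreated controls, with significance set at p < 0.05.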

[4] = system: Rattus norvegicus; assay: Weight gain in cholesterol-fed male rats at 77 mg/kg/day relative to control; format: functional
Method in brief: (§4)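 Groups of six male Sprague–Dawley rats on a cholesterol diet received the compound in the diet, ad libitum, over 8 days. Body weight gain is reported as % change relative to untreated controls.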

[5] = system: Rattus norvegicus; assay: Increase of total cholesterol level in cholesterol-fed male rats at 77 mg/kg/day relative to control; format: functional
Method in brief: (§5)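 Dietary (ad libitum) dosing of groups of six male Sprague–Dawley rats on a cholesterol diet for 8 days. Serum total cholesterol was quantitated enzymatically by a colorimetric method and expressed as % change relative to untreated controls, with significance at p < 0.05.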

[6] = system: Rattus norvegicus; assay: Increase of HDL level in cholesterol-fed male rats by ultracentrifugation method at 77 mg/kg/day relative to control; format: functional
Method in brief: (§6)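 Compound given in the diet, ad libitum, to groups of six male Sprague–Dawley rats on a cholesterol diet for 8 days. Serum lipoproteins were separated by classical ultracentrifugation, and HDL cholesterol was quantitated by an enzymatic colorimetric method. Results are reported as % change relative to untreated controls, with significance at p < 0.05 versus controls.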

[7] = system: Rattus norvegicus; assay: Increase of HDL cholesterol in normal-fed rat at 50 mg/kg/day; format: functional
[8] = system: Rattus norvegicus; assay: Increase of HDL level in cholesterol-fed male rats by FPLC method at 50 mg/kg/day relative to control; format: functional; method in brief: as §2
[9] = system: Hamster; assay: Increase of HDL cholesterol in chow-fed hamster at 45 mg/kg/day; format: functional, organism-based; conditions: Cricetulus griseus
[10] = system: Canis familiaris; assay: Increase of HDL cholesterol in normal-fed dog at 250 mg/kg/day; format: functional, organism-based; conditions: Canis lupus familiaris
[11] = system: Rattus norvegicus; assay: Increase of total cholesterol level in cholesterol-fed male rats at 50 mg/kg/day relative to control; format: functional; method in brief: as §5
[12] = system: Rattus norvegicus; assay: Triglyceride level in cholesterol-fed male rats at 50 mg/kg/day relative to control; format: functional; method in brief: as §1
[13] = system: Rattus norvegicus; assay: Increase of HDL level in cholesterol-fed male rats by ultracentrifugation method at 50 mg/kg/day relative to control; format: functional
Method in brief: (§7)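 Cholesterol-fed male Sprague–Dawley rats, six per group, given drug in the diet ad libitum for 8 days. Serum lipoproteins separated by classical ultracentrifugation and HDL cholesterol measured by an enzymatic colorimetric method. Expressed as % change versus untreated controls, with significance set at p < 0.05.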

[14] = system: Rattus norvegicus; assay: Weight gain in cholesterol-fed male rats at 50 mg/kg/day relative to control; format: functional; method in brief: as §4
[15] = system: Rattus norvegicus; assay: Increase of Apo A-I level in cholesterol-fed male rats at 50 mg/kg/day relative to control; format: functional; method in brief: as §3
[16] = system: Hamster; assay: Increase of HDL cholesterol in normal-fed hamster at 45 mg/kg/day; format: functional, organism-based; conditions: Cricetinae
[17] = system: Rattus norvegicus; assay: Increase of HDL level in cholesterol-fed male rats by ultracentrifugation method at 55 mg/kg/day relative to control; format: functional; method in brief: as §7
[18] = system: Rattus norvegicus; assay: Weight gain in cholesterol-fed male rats at 55 mg/kg/day relative to control; format: functional; method in brief: as §4
[19] = system: Rattus norvegicus; assay: Increase of total cholesterol level in cholesterol-fed male rats at 55 mg/kg/day relative to control; format: functional; method in brief: as §5
[20] = system: Rattus norvegicus; assay: Increase of HDL level in cholesterol-fed male rats by FPLC method at 55 mg/kg/day relative to control; format: functional; method in brief: as §2
[21] = system: Rattus norvegicus; assay: Increase of Apolipoprotein A-I level in cholesterol-fed male rats at 55 mg/kg/day relative to control; format: functional; method in brief: as §3
[22] = system: Rattus norvegicus; assay: Triglyceride level in cholesterol-fed male rats at 55 mg/kg/day relative to control; format: functional; method in brief: as §1
[23] = system: Rattus norvegicus; assay: Increase of total cholesterol level in cholesterol-fed male rats at 57 mg/kg/day relative to control; format: functional; method in brief: as §5
[24] = system: Rattus norvegicus; assay: Triglyceride level in cholesterol-fed male rats at 57 mg/kg/day relative to control; format: functional; method in brief: as §1
[25] = system: Rattus norvegicus; assay: Increase of HDL level in cholesterol-fed male rats by ultracentrifugation method at 57 mg/kg/day relative to control; format: functional; method in brief: as §7
[26] = system: Rattus norvegicus; assay: Weight gain in cholesterol-fed male rats at 57 mg/kg/day relative to control; format: functional; method in brief: as §4
[27] = system: Rattus norvegicus; assay: Increase of HDL level in cholesterol-fed male rats by FPLC method at 57 mg/kg/day relative to control; format: functional; method in brief: as §2
[28] = system: Rattus norvegicus; assay: Increase of Apolipoprotein A-I level in cholesterol-fed male rats at 57 mg/kg/day relative to control; format: functional; method in brief: as §3
[29] = species on record: Rattus norvegicus; assay: Increase in liver enzyme Alkaline phosphatase; format: functional; design: concentration or dose not given beside the values
[30] = system: Rattus norvegicus; assay: Increase of HDL level in cholesterol-fed male rats by FPLC method at 62 mg/kg/day relative to control; format: functional; method in brief: as §2
[31] = system: Rattus norvegicus; assay: Increase of Apolipoprotein A-I level in cholesterol-fed male rats at 62 mg/kg/day relative to control; format: functional; method in brief: as §3
[32] = system: Rattus norvegicus; assay: Weight gain in cholesterol-fed male rats at 62 mg/kg/day relative to control; format: functional; method in brief: as §4
[33] = system: Rattus norvegicus; assay: Triglyceride level in cholesterol-fed male rats at 62 mg/kg/day relative to control; format: functional; method in brief: as §1
[34] = system: Rattus norvegicus; assay: Increase of HDL level in cholesterol-fed male rats by ultracentrifugation method at 62 mg/kg/day relative to control; format: functional; method in brief: as §7
[35] = system: Rattus norvegicus; assay: Increase of total cholesterol level in cholesterol-fed male rats at 62 mg/kg/day relative to control; format: functional; method in brief: as §5
[36] = system: Rattus norvegicus; assay: Increase of Apolipoprotein A-I level in cholesterol-fed male rats at 79 mg/kg/day relative to control; format: functional; method in brief: as §3
[37] = system: Rattus norvegicus; assay: Increase of HDL level in cholesterol-fed male rats by FPLC method at 79 mg/kg/day relative to control; format: functional; method in brief: as §2
[38] = system: Rattus norvegicus; assay: Triglyceride level in cholesterol-fed male rats at 79 mg/kg/day relative to control; format: functional; method in brief: as §1
[39] = system: Rattus norvegicus; assay: Weight gain in cholesterol-fed male rats at 79 mg/kg/day relative to control; format: functional; method in brief: as §4
[40] = system: Rattus norvegicus; assay: Increase of total cholesterol level in cholesterol-fed male rats at 79 mg/kg/day relative to control; format: functional; method in brief: as §5
[41] = system: Rattus norvegicus; assay: Increase of HDL level in cholesterol-fed male rats by ultracentrifugation method at 79 mg/kg/day relative to control; format: functional; method in brief: as §6

In the case of `Cc1ccc(Cl)cc1/N=C(\S)NCc1ccccc1`, the Activity [1] is reported as -21%, the Activity [2] is reported as 136% and the Activity [3] is reported as 27%. The Activity [4] was 41%, the Activity [5] was 97% and the Activity [6] was 135%.

`Cc1ccc(Cl)cc1/N=C(\S)NC(C)(C)C` gave an Activity [1] of -31%, an Activity [2] of 22% and an Activity [3] of 60%. It also gave an Activity [4] of 9%, an Activity [5] of -15% and an Activity [6] of 30%.

With `Cc1ccc(C)c(OCCCC(C)(C)C(=O)O)c1` [GEMFIBROZIL] the Activity [7] was 25%, the Activity [8] was 139% and the Activity [9] was “inactive”. The Activity [10] was “inactive”, the Activity [11] was -23% and the Activity [12] was -29%. The Activity [13] was 104%, the Activity [14] was 2% and the Activity [15] was 54%. The Activity [16] was “inactive”.

`Cc1ccc(Cl)cc1/N=C(\S)NCCO` gave an Activity [17] of 75%, an Activity [18] of -104% and an Activity [19] of 39%. For the same compound, the Activity [20] was 241%, the Activity [21] was 48% and the Activity [22] was -53%.

`CCC/N=C(\S)Nc1cc(F)ccc1C` gave an Activity [23] of 54%, an Activity [24] of -58% and an Activity [25] of 152%. It also gave an Activity [26] of -77%, an Activity [27] of 312% and an Activity [28] of 18%.

`CCC/N=C(\S)Nc1cc(C)ccc1C` gave an Activity [29] of 75%, an Activity [30] of 278% and an Activity [31] of 72%. For the same compound, the Activity [32] was -38%, the Activity [33] was -59% and the Activity [34] was 127%. It also gave an Activity [35] of 29%.

Compound `CCC/N=C(\S)Nc1cc(OC)ccc1OC` has an Activity [36] of 19%, an Activity [37] of 97% and an Activity [38] of -23%. It also gave an Activity [39] of 14%, an Activity [40] of 60% and an Activity [41] of 108%.
